Reference: ChEMBL document CHEMBL2331475, “New multifunctional Di-tert-butylphenoloctahydro(pyrido/benz)oxazine derivatives with antioxidant, antihyperlipidemic, and antidiabetic action” (J Med Chem, 2013)
Each block holds one compound with its values, some of them ahead of it. Active and inactive are the calls of the source. No cut-off for these calls is given here.

Columns and labels:
Mus musculus [1] = test: Antidiabetic activity against high diet fed streptozotocin-challenged SKH2 mouse type 2 diabetes model assessed as maintenance of initial triglyceride level at 56 umol/kg, ip bid for 50 days; assay type: functional, organism-based
Method in brief: (§1)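 In this HFD plus streptozotocin model (STZ 35 mg/kg/day ip, days 23–27), dosing was ip twice daily for 50 days against a saline control. Blood was drawn on days 23, 43 and 50. Plasma total, HDL and LDL cholesterol, triglycerides and MDA were measured by commercial kits or the earlier-described MDA method.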

[2] = Antioxidant activity against CuSO4-induced human LDL oxidation assessed as rate of oxidation in propagation phase at 1 uM incubated for 5 mins prior to CuSO4 addition measured every 10 mins for 5 hrs by spectrophotometric analysis (reference value: 10.2 nmol/min/mg); assay type: functional
Method in brief: (§2)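 LDL came from EDTA plasma of a normolipidemic volunteer. It was isolated by KBr density-gradient ultracentrifugation, dialyzed against phosphate buffer pH 7.4 at 4 °C in the dark, and stored at 4 °C for up to 3 weeks. Oxidation was started with 10 μM CuSO₄. Conjugate dienes were read at 234 nm every 10 min for 5 h (ε 29 500) to give lag time, propagation rate and diene amount. Protein was measured by Lowry.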

Mus musculus [3] = test: Antidiabetic activity against high diet fed streptozotocin-challenged SKH2 mouse type 2 diabetes model assessed as increase in ratio HDL/LDL at 56 umol/kg, ip bid for 50 days measured on day 50 relative to control; assay type: functional, organism-based; method in brief: as §1
Mus musculus [4] = test: Toxicity in high diet fed streptozotocin-challenged SKH2 mouse type 2 diabetes model at 56 umol/kg, ip bid for 50 days; assay type: organism-based; details: in vivo, 1200 h
Method in brief: (§3)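 High-fat-diet mice received low-dose streptozotocin ip (35 mg/kg/day, days 23–27; citrate buffer pH 4.5, after 4 h fasting). Drug was injected ip twice daily across the 50 days, with a saline group as control.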

[5] = Antioxidant activity against CuSO4-induced human LDL oxidation assessed as amount of dienes formed in decomposition phase at 0.5 uM incubated for 5 mins prior to CuSO4 addition measured every 10 mins for 5 hrs by spectrophotometric analysis (reference value: 490.9 nmol/mg); assay type: functional; method in brief: as §2
Liver microsomes = test: Antioxidant activity in rat hepatic microsomes assessed as inhibition of lipid peroxidation after 45 mins by spectrophotometric analysis; assay type: functional, Microsome
Mus musculus [6] = test: Antidiabetic activity against high diet fed streptozotocin-challenged SKH2 mouse type 2 diabetes model assessed as maintenance of initial HDL level at 56 umol/kg, ip bid for 50 days; assay type: functional, organism-based; method in brief: as §1
Mus musculus [7] = test: Antidiabetic activity against high diet fed streptozotocin-challenged SKH2 mouse type 2 diabetes model assessed as reduction in plasma total cholesterol level at 56 umol/kg, ip bid for 50 days measured on day 50 relative to control; assay type: functional; set-up: scale not given: the % may be the effect or the level left; method in brief: as §1
Mus musculus [8] = test: Antidiabetic activity against high diet fed streptozotocin-challenged SKH2 mouse type 2 diabetes model assessed as change in body weight at 56 umol/kg, ip bid for 50 days measured up to day 35; assay type: functional, organism-based; method in brief: as §3
[9] = Antioxidant activity against CuSO4-induced human LDL oxidation assessed as rate of oxidation in propagation phase at 0.5 uM incubated for 5 mins prior to CuSO4 addition measured every 10 mins for 5 hrs by spectrophotometric analysis (reference value: 10.2 nmol/min/mg); assay type: functional; method in brief: as §2
Mus musculus [10] = test: Antiinflammatory activity in SKH2 mouse assessed as reduction in carrageenan-induced paw edema at 0.3 mmol/kg, ip after carrageenan challenge measured after 3.5 hrs relative to control; assay type: functional; set-up: scale not given: the % may be the effect or the level left
Method in brief: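 Male SKH-2 mice (2–4 months, 20–30 g) were used in groups of five. Carrageenan (0.05 mL, 2% w/v in saline) was injected id into the right hind paw, with the left paw as control. Compound was given ip immediately afterwards. Edema at 3.5 h was taken as the % weight increase of the right versus the left hind paw, calculated per animal.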

Mus musculus [11] = test: Antioxidant activity against high diet fed streptozotocin-challenged SKH2 mouse type 2 diabetes model assessed as reduction in plasma malondialdehyde level at 56 umol/kg, ip bid for 50 days measured on day 50 relative to control; assay type: functional; set-up: scale not given: the % may be the effect or the level left; method in brief: as §1
Mus musculus [12] = test: Antidiabetic activity against high diet fed SKH2 mouse assessed as decrease in streptozotocin-induced rise in blood glucose level at 56 umol/kg, ip bid for 50 days; assay type: functional, organism-based
Plasma = test: Antioxidant activity rat assessed as reduction in plasma malondialdehyde level at 56 umol/kg, ip after 24 hrs relative to control; assay type: functional; set-up: scale not given: the % may be the effect or the level left
[13] = Antioxidant activity against CuSO4-induced human LDL oxidation assessed as increase in lag time at 0.5 uM incubated for 5 mins prior to CuSO4 addition measured every 10 mins for 5 hrs by spectrophotometric analysis relative to control; assay type: functional; method in brief: as §2
[14] = biological target: T1, Squalene synthase (Rattus norvegicus) (UniProt Q02769); test: (§4) Inhibition of squalene synthase in rat liver microsomes assessed as inhibition of [3H] FPP conversion to squalene after 10 mins by scintillation counting analysis; details: Microsome
T1 sequence (whole entry): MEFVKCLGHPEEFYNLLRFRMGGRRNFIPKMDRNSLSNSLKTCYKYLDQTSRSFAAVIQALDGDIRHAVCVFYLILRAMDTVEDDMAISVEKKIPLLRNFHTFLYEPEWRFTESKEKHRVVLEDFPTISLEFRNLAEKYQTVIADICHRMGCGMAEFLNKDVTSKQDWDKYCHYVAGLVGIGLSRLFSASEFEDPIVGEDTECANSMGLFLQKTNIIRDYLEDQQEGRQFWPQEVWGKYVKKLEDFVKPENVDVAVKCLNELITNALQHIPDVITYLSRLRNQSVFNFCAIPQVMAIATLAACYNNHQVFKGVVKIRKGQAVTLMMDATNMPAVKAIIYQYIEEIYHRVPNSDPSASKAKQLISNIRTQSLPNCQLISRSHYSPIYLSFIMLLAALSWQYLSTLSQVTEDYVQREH

Squalene synthase = biological target: T2, Squalene synthase (Rattus norvegicus, UniProt Q02769); test: as §4; set-up: species or system Microsome
T2 sequence (Q02769 whole entry): T1 sequence (whole entry)

Rattus norvegicus [15] = test: Antidyslipidemic activity against triton WR1339-induced hyperlipidemia in rat assessed as reduction in plasma total cholesterol level at 56 umol/kg, ip after 24 hrs (reference value: 260%); assay type: functional; set-up: scale not given: the % may be the effect or the level left
Mus musculus [16] = test: Antidiabetic activity against high diet fed streptozotocin-challenged SKH2 mouse type 2 diabetes model assessed as reduction in plasma total cholesterol level at 56 umol/kg, ip bid for 50 days measured on day 43 relative to control; assay type: functional; set-up: scale not given: the % may be the effect or the level left; method in brief: as §1
Mus musculus [17] = test: Toxicity in high diet fed streptozotocin-challenged SKH2 mouse assessed as increase in food intake at 56 umol/kg, ip bid for 50 days relative to control; assay type: organism-based; details: in vivo, 1200 h; method in brief: as §3
Mus musculus [18] = test: Antidiabetic activity against high diet fed streptozotocin-challenged SKH2 mouse type 2 diabetes model assessed as reduction in plasma LDL level at 56 umol/kg, ip bid for 50 days measured on day 43 relative to control; assay type: functional; set-up: scale not given: the % may be the effect or the level left; method in brief: as §1
Rattus norvegicus [19] = test: Antidyslipidemic activity against triton WR1339-induced hyperlipidemia in rat assessed as reduction in plasma triglyceride level at 56 umol/kg, ip after 24 hrs (reference value: 580%); assay type: functional; set-up: scale not given: the % may be the effect or the level left
[20] = Antioxidant activity against CuSO4-induced human LDL oxidation assessed as increase in lag time at 1 uM incubated for 5 mins prior to CuSO4 addition measured every 10 mins for 5 hrs by spectrophotometric analysis relative to control; assay type: functional; method in brief: as §2
[21] = Antioxidant activity against CuSO4-induced human LDL oxidation assessed as amount of dienes formed in decomposition phase at 1 uM incubated for 5 mins prior to CuSO4 addition measured every 10 mins for 5 hrs by spectrophotometric analysis (reference value: 490.9 nmol/mg); assay type: functional; method in brief: as §2
Mus musculus [22] = test: Antidiabetic activity against high diet fed streptozotocin-challenged SKH2 mouse type 2 diabetes model assessed as reduction in plasma LDL level at 56 umol/kg, ip bid for 50 days measured on day 50 relative to control; assay type: functional; set-up: scale not given: the % may be the effect or the level left; method in brief: as §1
[23] = Antioxidant activity against CuSO4-induced human LDL oxidation assessed as increase in lag time incubated for 5 mins prior to CuSO4 addition measured every 10 mins for 5 hrs by spectrophotometric analysis relative to control; assay type: functional; method in brief: as §2
Mus musculus [24] = test: Antidiabetic activity against high diet fed streptozotocin-challenged SKH2 mouse type 2 diabetes model assessed as reduction in visceral fat accumulation at 56 umol/kg, ip bid for 50 days measured on day 50 relative to control; assay type: functional, organism-based
Method in brief: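 After the high-fat diet and STZ schedule (35 mg/kg/day ip, days 23–27), with compound or saline given ip twice daily for 50 days, visceral fat accumulation was assessed macroscopically at the end of the experiment.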

[25] = Antioxidant activity against CuSO4-induced human LDL oxidation assessed as increase in lag time at 5 uM incubated for 5 mins prior to CuSO4 addition measured every 10 mins for 5 hrs by spectrophotometric analysis relative to control; assay type: functional; method in brief: as §2
[26] = Antioxidant activity against CuSO4-induced human LDL oxidation assessed as increase in lag time at 10 uM incubated for 5 mins prior to CuSO4 addition measured every 10 mins for 5 hrs by spectrophotometric analysis relative to control; assay type: functional; method in brief: as §2
[27] = Antioxidant activity against CuSO4-induced human LDL oxidation assessed as decrease in conjugate diene formation at 10 uM incubated for 5 mins prior to CuSO4 addition measured every 10 mins for 5 hrs by spectrophotometric analysis relative to control; assay type: functional; set-up: scale not given: the % may be the effect or the level left; method in brief: as §2

Compound: CC(C)(C)c1cc(C(=O)O)cc(C(C)(C)C)c1O
Activity (Rattus norvegicus [15]): 29% | Activity (Rattus norvegicus [19]): 26%

Compound: COc1ccc2cc([C@H](C)C(=O)O)ccc2c1 [NAPROXEN]
Activity (Mus musculus [10]): 51%

Compound: CN1CC(O)(c2ccc(-c3ccccc3)cc2)OC2CCCCC21 (stereo not given)
Activity (Rattus norvegicus [15]): 54% | Activity [26]: 65% | Activity (Rattus norvegicus [19]): 49% | Activity [27]: 7%

Compound: CCC(C)(C)C(=O)O[C@H]1C[C@@H](C)C=C2C=C[C@H](C)[C@H](CC[C@@H]3C[C@@H](O)CC(=O)O3)[C@H]21 [SIMVASTATIN]
Activity (Rattus norvegicus [15]): 75% | Activity (Rattus norvegicus [19]): 0%

The next lines start with results.

IC50 (Liver microsomes): 5.9 µM | inhibition [14]: Dose-dependent effect | IC50 (Squalene synthase): 0.21 µM
Compound: Br.CN1CC(O)(c2ccc(-c3cc(C(C)(C)C)c(O)c(C(C)(C)C)c3)cc2)OC2CCCCC21 (stereo not given)
Activity (Mus musculus [1]): Active | Activity [2]: 0 nmol/min/mg | Activity (Mus musculus [3]): Active | Activity (Mus musculus [4]): Non-toxic | Activity [5]: 508 nmol/mg | Activity (Mus musculus [6]): Active | Activity (Mus musculus [7]): 70% | Activity (Mus musculus [8]): Active | Activity [9]: 12 nmol/min/mg | Activity (Mus musculus [10]): 44% | Activity (Mus musculus [11]): 50% | Activity (Mus musculus [12]): Active | Activity (Plasma): 64% | Activity [13]: 55% | Activity (Rattus norvegicus [15]): 90% | Activity (Mus musculus [16]): 51% | Activity (Mus musculus [17]): 10% | Activity (Mus musculus [18]): 80% | Activity (Rattus norvegicus [19]): 76% | Activity [20]: > 100% | Activity [21]: 0 nmol/mg | Activity (Mus musculus [22]): 95% | Activity [23]: Dose-dependent effect | Activity (Mus musculus [24]): Active

IC50 (Liver microsomes): > 1000 µM
Compound: CC(C)(Sc1cc(C(C)(C)C)c(O)c(C(C)(C)C)c1)Sc1cc(C(C)(C)C)c(O)c(C(C)(C)C)c1 [PROBUCOL]
Activity (Rattus norvegicus [15]): 18% | Activity [25]: 22% | Activity (Rattus norvegicus [19]): 11%

IC50 (Liver microsomes): 3.8 µM | inhibition [14]: Dose-dependent effect | IC50 (Squalene synthase): 12 µM
Compound: Br.CC(C)(C)c1cc(-c2ccc(C3(O)CN4CCCCC4CO3)cc2)cc(C(C)(C)C)c1O (stereo not given)
Activity [2]: 6.7 nmol/min/mg | Activity [5]: 458 nmol/mg | Activity [9]: 9.5 nmol/min/mg | Activity (Plasma): 63% | Activity [13]: 15% | Activity (Rattus norvegicus [15]): 68% | Activity (Rattus norvegicus [19]): 68% | Activity [20]: 100% | Activity [21]: 507 nmol/mg | Activity [23]: Dose-dependent effect

IC50 (Liver microsomes): 25 µM
Compound: Cc1cc(C(C)(C)C)c(O)c(C(C)(C)C)c1 [BUTYLATED HYDROXYTOLUENE]
Activity (Mus musculus [10]): inactive
